From PubChem
Most compounds without a hit are left out; they make up all but 7.6% or so of the library.
HEK293 NFkB inh: inhibitors of PMA/ionomycin-induced NF-kB reporter, primary screen, antigen receptor NF-kB inhibitor project, cell-based, HEK-293 luciferase reporter, luminescence; HEK-293 NF-kB luciferase reporter; 0.21% of 62,000 active; inhibition, % at 3 µM; AID 465, 2006;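 active = inhibition above the mean of all tested compounds plus 3 SD, cut at about 40% in these data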;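 note: 0% = stimulated DMSO wells and 100% = 10 µM reference inhibitor 5653914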
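Timing: 1 h pretreatment, 16 h stimulation, 37 °C; system: HEK-293 cells with stable firefly luciferase reporter driven by four HIV NF-kB elements; doses: 3 µM once, 0.30% DMSO; measured by: luciferase luminescence; control set: DMSO and 10 µM reference inhibitor; repeats: single test; reagent: PMA plus ionomycin mix as NF-kB-activating stimulus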
Jurkat viability: cytotoxicity toward Jurkat T cells, primary screen, cytotoxicity control, cell-based, Jurkat E6.1, 60K MLSMR library; Jurkat E6.1 viability, ATP luminescence, 48 h; inhibition, % at 4 µM; 1.2% of 56,000 active;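 active = inhibition above the mean inhibition of all tested compounds plus 3 SD, cut at about 28% in these data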
M1 ag: M1 muscarinic receptor agonists, primary screen, CHO-M1 cells, Fluo-4 calcium, agonist mode; B-score at 10 µM; Muscarinic acetylcholine receptor M1; Fluo-4 calcium fluorescence; hits give high values; 3% of 64,000 active;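 active = fluorescence rise, raw or as B-score row- and column-corrected plate score, outside the 99.7% band of its plate's samples, either direction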
D1 mod: D1 CRE-luciferase signal change, two-sided – cell-based, HEK293 D1, dopamine EC30, D1 allosteric modulator project, primary screen; 5.9% of 58,000 active; dopamine EC30 potentiation; actives deviate in either direction; B-score at 10 µM; D(1A) dopamine receptor (Homo sapiens), P21728;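 active = luminescence count or its row- and column-corrected plate score outside the 99.7% band of the plate's sample wells, on either side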
Target sequence (P21728 whole entry, looked up): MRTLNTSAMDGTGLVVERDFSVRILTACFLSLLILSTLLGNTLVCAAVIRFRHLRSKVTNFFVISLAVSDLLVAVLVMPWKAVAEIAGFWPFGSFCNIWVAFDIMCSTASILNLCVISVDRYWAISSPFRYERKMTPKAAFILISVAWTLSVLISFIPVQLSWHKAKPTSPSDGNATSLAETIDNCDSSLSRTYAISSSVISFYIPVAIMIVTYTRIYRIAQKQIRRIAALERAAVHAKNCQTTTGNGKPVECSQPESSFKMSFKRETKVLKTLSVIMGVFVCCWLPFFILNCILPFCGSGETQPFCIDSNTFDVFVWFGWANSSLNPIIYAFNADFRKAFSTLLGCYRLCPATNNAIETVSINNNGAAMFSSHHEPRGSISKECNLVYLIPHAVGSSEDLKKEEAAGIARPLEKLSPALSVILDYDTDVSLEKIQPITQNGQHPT
DAT uptake mod: changed hDAT dopamine uptake under cocaine IC80, either direction, primary screen, cocaine antagonist project, cell-based, LLC-PK1 hDAT, [14C]-dopamine uptake, MLSMR; Sodium-dependent dopamine transporter (Homo sapiens), Q01959; LLC-PK1 hDAT cells, [14C]-dopamine uptake with cocaine IC80; actives deviate in either direction; B-score at 10 µM; 1.3% of 110,000 active; AID 449768, 2010;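 active = Z score or B-score, a plate-position-corrected score, falls beyond the plate's 99.7% confidence bounds, in either direction; inactive = both scores lie inside the 99.7% bounds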;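 note: scored against the spread of the other compound wells on the same plate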
M1 antag: antagonists of rat M1 muscarinic receptor | Muscarinic acetylcholine receptor M1 (Rattus norvegicus), P08482 | CHO-M1 cells, Fluo-4 calcium, ACh EC80 antagonist mode; hits give low values | B-score at 10 µM | 3.4% of 64,000 active | AID 628, 2007;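 active = calcium fluorescence response, raw or row-and-column corrected B-score, differing from the plate sample mean either way at a set confidence level, mostly lower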
M1 ag confirm: rat M1 muscarinic receptor agonists, confirmation, CHO-M1 cells, Fluo-4 calcium, duplicate retest; shares compounds with M1 ag; Fluo-4 calcium fluorescence, agonist mode; actives lie on both sides; fluorescence change (max-min) at 10 µM; 19% of 1,700 active;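 active = fluorescence change differs from the solvent-only DMSO control mean at a set confidence level in both duplicate runs; inconclusive = differs from solvent-only control mean in just one of two runs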;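 note: an EC20 dose of acetylcholine follows compound addition during the same imaging run; raw fluorescence intensity difference in instrument units with no normalization to controls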
M4 agonist ctr: agonist activity at rat M4 receptor, confirmation, counter-screen for M1 allosteric modulator project, cell-based, agonist mode. AID 1741, 2009. fluorescence change (max-min) at 10 µM. CHO M4/Gqi5 cells, Fluo-4 calcium fluorescence; actives lie on both sides. 9% of 1,700 active. shares compounds with M1 ag;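 active = fluorescence change differing from the plate's solvent-only control wells at 99.7% confidence in both duplicates, whether higher or lower; inconclusive = differs from solvent controls in only one of two duplicates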
* hit, by the source's call; ? = inconclusive; . = not tested or not shown.

SMILES | HEK293 NFkB inh | Jurkat viability | M1 ag | D1 mod | DAT uptake mod | M1 antag | M1 ag confirm | M4 agonist ctr
O=C(Nc1nccs1)C12CC3CC(C1)CC(C(=O)Nc1nccs1)(C3)C2 | -12 | 0 | 4* | -1.3 | 0.5 | -0.31 | ? | -40
CCN(CC)CC(C)OC(=O)c1cc(OC)c(OC)c(OC)c1 (stereo not drawn) | . | . | . | . | 0.12 | . | . | .
CN1C(=O)c2c(sc3c2CC(C)(C)SC3)N2CCN=C12 | 17 | 2 | 0.21 | 0.12 | 0.98 | -1.1 | . | .
CCn1cc(C(=O)NCc2ccccn2)c(=O)c2cc(S(=O)(=O)N3CCCCC3)ccc21 | 16 | 12 | 11* | 0.32 | . | 1.2 | 73* | 17
CC(C)(C)C1CCC(OCC(O)CN2CCN(c3ccccc3)CC2)CC1 (stereo not drawn) | . | . | . | . | 0.37 | . | . | .
COc1ccc(Br)cc1/C=N/NC(=O)c1nc(-c2ccccc2)n2c1CCCCC2 | . | . | . | . | -0.83 | . | . | .
C=C1c2cc(OC)ccc2NC(=O)N1CC | . | . | 8.2* | . | -0.077 | 0.069 | 71* | 11
CC1CCC(NC(=O)Cn2cc3c(n2)CCCC3)CC1 (stereo not drawn) | -1 | 2 | -0.38 | 0.78 | 0.18 | 0.19 | . | .
Cn1c(N)c(C(=O)c2ccccc2)c(=O)n(C)c1=O | . | . | . | . | -0.26 | . | . | .
O=C(Nc1cnc2ccccc2c1)c1cccc(-n2cnnn2)c1 | -30 | -8 | 4.4* | -0.77 | -1.1 | -1 | ? | -35
Oc1ccc(CNc2ccc(F)cc2)c2cccnc12 | 10 | 1 | 22* | 0.24 | 0.01 | 0.037 | -20 | ?
CCc1c(C)nc2ncnn2c1NCCc1ccc(OC)cc1 | 36 | 93* | 4.8* | -2.2 | -1 | -2.8* | -9.3 | ?
NC(=O)c1ccsc1NC(=O)c1ccc(S(=O)(=O)N2CCCCC2)cc1 | -14 | 3 | 3.1* | 2.9 | 1.6 | -0.54 | ? | -33
CCN(CC)S(=O)(=O)c1ccc(/C(O)=C2/C(=O)C(=O)N(CCOC)C2c2ccccc2)cc1 (stereo not drawn) | 7 | 0 | 33* | 0.95 | -0.56 | -0.92 | -21 | -27
CN(C)NC(=S)Nc1ccc(Cl)cc1 | . | . | . | . | 1 | . | . | .
Cc1cc(C)c2ccc(C)[n+]([O-])c2c1O | 17 | -5 | -0.3 | -0.1 | 0.76 | 0.91 | . | .
COc1ccc(C)cc1NC(=O)c1cc2c(C)nc3ccccc3c2o1 | 13 | 0 | -0.46 | 0.87 | . | -0.12 | . | .
Cc1cc(C(C)(C)C)ccc1OCCN1CCCC1 | . | . | . | . | -1.4 | . | . | .
CCCOC(=O)c1ccc(OCC(O)CN2C(=O)NC(C)(C)C2=O)cc1 (stereo not drawn) | -1 | -5 | . | . | -0.03 | . | . | .
CCCCCCN=C(C)C1=C(O)C(C(=O)OC)C(C)(C)CC1=O (stereo not drawn) | -1 | 1 | 0.8 | -0.44 | 0.72 | -0.56 | . | .
COc1ccc(-c2nnc3sc(-c4ccco4)nn23)cc1OC | 11 | 1 | 4.3* | 1.4 | -0.9 | -0.29 | -17 | -44
CCOC(=O)c1c(C)[nH]c(C(=O)CN2C(=O)NC(CC)(c3ccccc3)C2=O)c1C (stereo not drawn) | 10 | -2 | 4.7* | -0.51 | 1.1 | -0.31 | -13 | -13
CCc1ccc2[nH]cc(C(=O)N3CCCCCC3)c(=O)c2c1 | 18 | 13 | 1.7 | -0.078 | 0.18 | 0.7 | . | .
Cc1csc(NC(=O)c2cnc3ccccn3c2=O)n1 | -23 | 6 | -0.1 | -1.6 | . | -0.36 | . | .
O=S(=O)(c1ccc(-n2cnnn2)cc1)N(C1CCCCC1)C1CCCCC1 | 31 | -6 | 0.47 | 0.59 | -0.19 | 0.95 | . | .
SMILES | HEK293 NFkB inh | Jurkat viability | M1 ag | D1 mod | DAT uptake mod | M1 antag | M1 ag confirm | M4 agonist ctr
O=C(Nc1ccc2oc(=O)ccc2c1)c1cccnc1 | 8 | 0 | -0.059 | . | 0.76 | -0.054 | . | .
CC(=O)Nc1ccc(NC2=CC(=O)CC(C)(C)C2)cc1 | 5 | -1 | 11* | -0.0082 | -0.2 | 0.22 | ? | -82
CC(=O)Oc1cccc(N2C(=O)C3C(C2=O)C2C=CC3C23CC3)c1 (stereo not drawn) | 12 | 0 | 1.1 | -0.027 | -1.9 | -0.15 | . | .
CCOC(=O)CN1NC2(CCCC(C)C2)NC1=S (stereo not drawn) | . | . | . | . | -0.14 | . | . | .
N#CC1=C(SCc2ccccc2)NC(=O)CC1c1ccco1 (stereo not drawn) | 17 | 7 | 4.3* | 0.15 | 0.67 | -0.46 | -8.3 | ?
CCCS(=O)(=O)N1CCCC(c2nc(-c3ccc(OC)cc3)no2)C1 (stereo not drawn) | . | . | . | . | -0.66 | . | . | .
CSC1=NC2(CCCCC2)C2=C(CCCC2)N1 | 9 | 14 | -0.99 | . | -0.61 | -0.68 | . | .
COC(=O)C1CCN(C(=O)CSc2nnc(-c3ccncc3)o2)CC1 | 10 | . | 0.5 | 0.24 | -0.53 | 0.32 | . | .
O=C(CCn1nc(-c2ccccc2)ccc1=O)N1CCN(c2ccccn2)CC1 | 10 | -1 | 3.9* | -0.16 | -0.81 | 0.013 | -2.2 | -23
Cc1ccccc1OCC(O)Cn1c(SC(C)C)nc2c1c(=O)[nH]c(=O)n2C (stereo not drawn) | 21 | 1 | 6.9* | 0.13 | 0.49 | -0.76 | -16 | -28
COc1ccc2c(Cl)c(C(=O)NN)sc2c1 | . | . | . | . | 0.86 | . | . | .
COc1cccc(C(=O)N2CCN(C3CCC(c4ccccc4)CC3)CC2)c1OC (stereo not drawn) | 17 | 1 | 18* | -1.7 | 0.052 | -3.1* | ? | -40
